From ChEMBL document CHEMBL4261490, “Exploring the links between peptoid antibacterial activity and toxicity” (Medchemcomm, 2017) come the findings set out here.

The structures appear in SMILES notation. Square brackets hold non-standard residues; d marks the D form. Peptide text beside a SMILES is read from it. N(4-F-Bzl)Gly = O=C(O)CNCc1ccc(F)cc1; Gly(N-(CH2)6NH2) = NCCCCCCNCC(=O)O; Gly(N-2-aminoethyl) = NCCNCC(=O)O; N(isopentyl)Gly = CC(C)CCNCC(=O)O; Nspe = C[C@H](NCC(=O)O)c1ccccc1; NhArg = N=C(N)NCCCCNCC(=O)O; Nphe = O=C(O)CNCc1ccccc1; Nlys = NCCCCNCC(=O)O

A short description of series [1]: Cytotoxicity against human HaCaT cells assessed as reduction in cell viability pretreated for 1 hr followed by DMEM addition measured after 24 hrs by alamar blue assay. As to conditions: read-out: ED50. The class given is cell-based. In short, it runs like this:
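HaCaT keratinocytes are grown in DMEM high glucose with 10% FBS and 1% P/S and seeded at 2x10^4 cells/well 24 h before treatment. Compound dilution series run 2–100 µM (5 mM DMSO stocks) in 50 µL for 1 h, then medium is added for 24 h at 37 °C, 5% CO2. alamarBlue is read after 1 h (Ex 540/Em 620). Triplicate, ≥2 occasions; ED50 from dose-response; amphotericin B positive control.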
On the technique in general: Alamar Blue is a resazurin reagent that responds to reducing activity.

Series [2] can be described thus: Selectivity index, ratio of ED50 for human HaCaT cells to MIC for Staphylococcus aureus 3R7089 strain Oxford/ATCC 9144. The class given is toxicity. As to conditions: read-out: Selectivity Index.
Series [3] can be described thus: Selectivity index, ratio of ED50 for human HepG2 cells to MIC for Staphylococcus epidermidis clinical isolate. The class given is toxicity. As to conditions: read-out: Selectivity Index.
Series [4] is described as follows: Selectivity index, ratio of ED50 for human HaCaT cells to MIC for Escherichia coli K-12 W3110 ATCC 27325. The class given is toxicity. Conditions: read-out: Selectivity Index.
Series [5] is described as follows: Selectivity index, ratio of ED50 for human HaCaT cells to MIC for Staphylococcus epidermidis clinical isolate. The class given is toxicity. As to conditions: read-out: Selectivity Index.
A short description of series [6]: Selectivity index, ratio of ED50 for human HepG2 cells to MIC for Escherichia coli K-12 W3110 ATCC 27325. The class given is toxicity. Conditions: read-out: Selectivity Index.
Series [7] is described as follows: Selectivity index, ratio of ED50 for human HepG2 cells to MIC for Staphylococcus aureus 3R7089 strain Oxford/ATCC 9144. The class given is toxicity. Conditions: read-out: Selectivity Index.
The nature of series [8]: Selectivity index, ratio of ED50 for human HaCaT cells to MIC for Pseudomonas aeruginosa PAO1 ATCC 15692. The class given is toxicity. Conditions: read-out: Selectivity Index.
Series [9] is described as follows: Selectivity index, ratio of ED50 for human HepG2 cells to MIC for Pseudomonas aeruginosa PAO1 ATCC 15692. The class given is toxicity. Conditions: read-out: Selectivity Index.
Series [10] can be described thus: Cytotoxicity against human HepG2 cells assessed as reduction in cell viability pretreated for 1 hr followed by DMEM addition measured after 24 hrs by alamar blue assay. The class given is cell-based. Conditions: read-out: ED50. In short, it runs like this:
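HepG2 cells are kept in DMEM high glucose with 10% heat-inactivated FBS and 1% P/S at 37 °C, 5% CO2, and seeded at 2x10^4 cells/well one day ahead. They are exposed to compounds (100 to 3 µM, from 5 mM DMSO stocks) in 50 µL for 1 h. Medium is then added and cells incubated 24 h. alamarBlue is read after 2 h (Ex 560/Em 600). Triplicate on ≥2 occasions; ED50 from dose-response; DMSO negative control.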

The subject of series [11] is Pseudomonas aeruginosa. The series can be described thus: Antibacterial activity against Pseudomonas aeruginosa PAO1 ATCC 15692 incubated for 16 hrs under shaking condition. The class given is functional. Conditions: PAO1 ATCC 15692, 16 h. In outline: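 Broth microdilution (Andrews method) in Iso-sensitest broth. Overnight cultures are adjusted to A650 0.07 (0.5 McFarland) and diluted ten-fold. Compounds come from 5 mM DMSO stocks, 2-fold serially diluted, final 2–100 μM in a 1:1 inoculum:compound mix. Incubation is 37 °C for 16 h with shaking. MIC is the lowest concentration giving complete growth inhibition, read by absorbance; triplicate.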

Take `NCCCCNCC(=O)N(CC(=O)N(CC(=O)N(CCCCN)CC(=O)N(CC(=O)N(CC(=O)N(CCCCN)CC(=O)N(CC(=O)N(CC(N)=O)Cc1ccc(F)cc1)Cc1ccc(F)cc1)Cc1ccc(F)cc1)Cc1ccc(F)cc1)Cc1ccc(F)cc1)Cc1ccc(F)cc1` (H-[Nlys][N(4-F-Bzl)Gly][N(4-F-Bzl)Gly][Nlys][N(4-F-Bzl)Gly][N(4-F-Bzl)Gly][Nlys][N(4-F-Bzl)Gly][N(4-F-Bzl)Gly]-NH2): the CC50 at 24 h in [1] is > 100 µM. Moreover, the selectivity ratio in series [2] was determined as 33; in series [3], 15; in series [4], 6; in [5] it was 33; in [6] it was 3; in [7] it was 15.

On to `C[C@@H](c1ccccc1)N(CC(N)=O)C(=O)CN(C(=O)CN(CCCCCCN)C(=O)CN(C(=O)CN(C(=O)CN(CCCCCCN)C(=O)CN(C(=O)CN(C(=O)CN(CCCCCCN)C(=O)CN(C(=O)CN(C(=O)CNCCCCCCN)[C@@H](C)c1ccccc1)[C@@H](C)c1ccccc1)[C@@H](C)c1ccccc1)[C@@H](C)c1ccccc1)[C@@H](C)c1ccccc1)[C@@H](C)c1ccccc1)[C@@H](C)c1ccccc1` (H-[Gly(N-(CH2)6NH2)][Nspe][Nspe][Gly(N-(CH2)6NH2)][Nspe][Nspe][Gly(N-(CH2)6NH2)][Nspe][Nspe][Gly(N-(CH2)6NH2)][Nspe][Nspe]-NH2), for which the selectivity ratio was found to be 0 in series [8]; 12 in series [2]; 21 in series [3]; 12 in series [5]; 1 in series [9]; 21 in series [7].

For the molecule `N=C(N)NCCCCNCC(=O)N(CC(=O)N(CC(=O)N(CCCCNC(=N)N)CC(=O)N(CC(=O)N(CC(=O)N(CCCCNC(=N)N)CC(=O)N(CC(=O)N(CC(=O)N(CCCCNC(=N)N)CC(=O)N(CC(=O)N(CC(N)=O)Cc1ccccc1)Cc1ccccc1)Cc1ccccc1)Cc1ccccc1)Cc1ccccc1)Cc1ccccc1)Cc1ccccc1)Cc1ccccc1` (H-[NhArg][Nphe][Nphe][NhArg][Nphe][Nphe][NhArg][Nphe][Nphe][NhArg][Nphe][Nphe]-NH2), the results for the selectivity ratio in [8], in series [4] and in series [5] were 4, 17 and 50, respectively. Moreover, the CC50 at 24 h in [1] is > 100 µM.

With `NCCNCC(=O)N(CC(=O)N(CC(=O)N(CCN)CC(=O)N(CC(=O)N(CC(=O)N(CCN)CC(=O)N(CC(=O)N(CC(=O)N(CCN)CC(=O)N(CC(=O)N(CC(N)=O)Cc1ccccc1)Cc1ccccc1)Cc1ccccc1)Cc1ccccc1)Cc1ccccc1)Cc1ccccc1)Cc1ccccc1)Cc1ccccc1` (H-[Gly(N-2-aminoethyl)][Nphe][Nphe][Gly(N-2-aminoethyl)][Nphe][Nphe][Gly(N-2-aminoethyl)][Nphe][Nphe][Gly(N-2-aminoethyl)][Nphe][Nphe]-NH2), the CC50 at 24 h in [1] and in series [10] was > 100 µM each time. Further, the selectivity ratio in series [3] is 17; in series [4] it was 8; in [5], 17; in [6], 8.

`C[C@@H](c1ccccc1)N(CC(N)=O)C(=O)CN(C(=O)CN(CCCCN)C(=O)CN(C(=O)CN(C(=O)CN(CCCCN)C(=O)CN(C(=O)CN(C(=O)CN(CCCCNC(=N)N)C(=O)CN(C(=O)CN(C(=O)CNCCCCN)[C@@H](C)c1ccccc1)[C@@H](C)c1ccccc1)[C@@H](C)c1ccccc1)[C@@H](C)c1ccccc1)[C@@H](C)c1ccccc1)[C@@H](C)c1ccccc1)[C@@H](C)c1ccccc1` (H-[Nlys][Nspe][Nspe][NhArg][Nspe][Nspe][Nlys][Nspe][Nspe][Nlys][Nspe][Nspe]-NH2): the selectivity ratio in series [8], in series [2], in [4] and in series [6] was 2 throughout.

Consider `CC(C)CCN(CC(=O)N(CC(N)=O)[C@@H](C)c1ccccc1)C(=O)CN(CCCCNC(=N)N)C(=O)CN(C(=O)CN(CCC(C)C)C(=O)CN(CCCCNC(=N)N)C(=O)CN(C(=O)CN(CCC(C)C)C(=O)CNCCCCNC(=N)N)[C@@H](C)c1ccccc1)[C@@H](C)c1ccccc1` (H-[NhArg][N(isopentyl)Gly][Nspe][NhArg][N(isopentyl)Gly][Nspe][NhArg][N(isopentyl)Gly][Nspe]-NH2), for which, in [11], the MIC was > 100 µM.

`C[C@@H](c1ccccc1)N(CC(N)=O)C(=O)CN(Cc1ccc(F)cc1)C(=O)CN(CCCCN)C(=O)CN(C(=O)CN(Cc1ccc(F)cc1)C(=O)CN(CCCCN)C(=O)CN(C(=O)CN(Cc1ccc(F)cc1)C(=O)CN(CCCCN)C(=O)CN(C(=O)CN(Cc1ccc(F)cc1)C(=O)CNCCCCN)[C@@H](C)c1ccccc1)[C@@H](C)c1ccccc1)[C@@H](C)c1ccccc1`: the selectivity ratio came to 10 in [2], 13 in series [3], 10 in series [5] and 13 in series [7].

For `C[C@@H](c1ccccc1)N(CC(N)=O)C(=O)CN(C(=O)CN(CCCCNC(=N)N)C(=O)CN(C(=O)CN(C(=O)CN(CCCCNC(=N)N)C(=O)CN(C(=O)CN(C(=O)CN(CCCCN)C(=O)CN(C(=O)CN(C(=O)CNCCCCN)[C@@H](C)c1ccccc1)[C@@H](C)c1ccccc1)[C@@H](C)c1ccccc1)[C@@H](C)c1ccccc1)[C@@H](C)c1ccccc1)[C@@H](C)c1ccccc1)[C@@H](C)c1ccccc1` (H-[Nlys][Nspe][Nspe][Nlys][Nspe][Nspe][NhArg][Nspe][Nspe][NhArg][Nspe][Nspe]-NH2), the selectivity ratio in series [8] is 3; in [2], 6; in series [4], 6. Moreover, the CC50 at 24 h in series [1] is > 100 µM.

In the case of `NCCCCNCC(=O)N(CC(=O)N(CC(=O)N(CCCCN)CC(=O)N(CC(=O)N(CC(=O)N(CCCCN)CC(=O)N(CC(=O)N(CC(=O)N(CCCCN)CC(=O)N(CC(=O)N(CC(N)=O)Cc1ccccc1)Cc1ccccc1)Cc1ccccc1)Cc1ccccc1)Cc1ccccc1)Cc1ccccc1)Cc1ccccc1)Cc1ccccc1` (H-[Nlys][Nphe][Nphe][Nlys][Nphe][Nphe][Nlys][Nphe][Nphe][Nlys][Nphe][Nphe]-NH2), the selectivity ratio was determined as 12 in series [2]; 50 in series [3]; 3 in [4]; 18 in series [5]; 8 in [6]; 33 in [7]. In addition, in series [10], the CC50 at 24 h was > 100 µM.

For `C[C@@H](c1ccccc1)N(CC(N)=O)C(=O)CN(C(=O)CN(CCCCN)C(=O)CN(C(=O)CN(C(=O)CN(CCCCNC(=N)N)C(=O)CN(C(=O)CN(C(=O)CN(CCCCN)C(=O)CN(C(=O)CN(C(=O)CNCCCCNC(=N)N)[C@@H](C)c1ccccc1)[C@@H](C)c1ccccc1)[C@@H](C)c1ccccc1)[C@@H](C)c1ccccc1)[C@@H](C)c1ccccc1)[C@@H](C)c1ccccc1)[C@@H](C)c1ccccc1` (H-[NhArg][Nspe][Nspe][Nlys][Nspe][Nspe][NhArg][Nspe][Nspe][Nlys][Nspe][Nspe]-NH2), the selectivity ratio in series [2], in [4] and in series [6] was 2 throughout.

On to `C[C@@H](c1ccccc1)N(CC(N)=O)C(=O)CN(C(=O)CN(CCCCN)C(=O)CN(C(=O)CN(C(=O)CN(CCCCN)C(=O)CN(C(=O)CN(C(=O)CN(CCCCNC(=N)N)C(=O)CN(C(=O)CN(C(=O)CNCCCCNC(=N)N)[C@@H](C)c1ccccc1)[C@@H](C)c1ccccc1)[C@@H](C)c1ccccc1)[C@@H](C)c1ccccc1)[C@@H](C)c1ccccc1)[C@@H](C)c1ccccc1)[C@@H](C)c1ccccc1` (H-[NhArg][Nspe][Nspe][NhArg][Nspe][Nspe][Nlys][Nspe][Nspe][Nlys][Nspe][Nspe]-NH2), for which the selectivity ratio in series [8], in series [2] and in [4] was 1 in each case.

As to `NCCCCNCC(=O)N(CC(=O)N(CC(=O)N(CCCCN)CC(=O)N(CC(=O)N(CC(=O)N(CCCCN)CC(=O)N(CC(=O)N(CC(=O)N(CCCCN)CC(=O)N(CC(=O)N(CC(N)=O)Cc1ccc(F)cc1)Cc1ccc(F)cc1)Cc1ccc(F)cc1)Cc1ccc(F)cc1)Cc1ccc(F)cc1)Cc1ccc(F)cc1)Cc1ccc(F)cc1)Cc1ccc(F)cc1` (H-[Nlys][N(4-F-Bzl)Gly][N(4-F-Bzl)Gly][Nlys][N(4-F-Bzl)Gly][N(4-F-Bzl)Gly][Nlys][N(4-F-Bzl)Gly][N(4-F-Bzl)Gly][Nlys][N(4-F-Bzl)Gly][N(4-F-Bzl)Gly]-NH2), the selectivity ratio in [2] was found to be 23; in series [3] it was 30; in series [4], 4; in series [5] it was 46; in series [6] it was 2; in [7], 15.

The MIC is the smallest concentration in the dilution series that meets the test's criterion for growth inhibition. Low readings indicate a more susceptible organism, high ones a less susceptible organism.
